Activity calls are given as the source filed them. No cut-off for these calls is given here.
Tests used:
Nucleic Acid [1] = experiment: Binding affinity to DNA (unknown origin) assessed as DNA intercalation by UV-visible spectrophotometry in presence of Ni2+; type: nucleic-acid assay
Nucleic Acid [2] = experiment: Binding affinity to DNA (unknown origin) assessed as DNA intercalation by UV-visible spectrophotometry in presence of Zn2+; type: nucleic-acid assay
BJ [3] = experiment: Selectivity index, ratio of IC50 for human BJ cells to IC50 for human CCRF-CEM cells; type: functional; conditions: pooled result: one value given for 2 cell lines, strains, targets or settings
CEM-DNR = experiment: Selectivity index, ratio of IC50 for human MRC5 cells to IC50 for human CEM-DNR cells; type: functional
K562 [4] = experiment: Selectivity index, ratio of IC50 for human MRC5 cells to IC50 for human K562 cells; type: functional
BJ [5] = experiment: Selectivity index, ratio of IC50 for human BJ cells to IC50 for human K562-TAX cells; type: functional
MRC5 = experiment: Selectivity index, ratio of IC50 for human MRC5 cells to IC50 for human K562-TAX cells; type: functional
A549 [6] = experiment: Selectivity index, ratio of IC50 for human BJ cells to IC50 for human A549 cells; type: functional
A549 [7] = experiment: Selectivity index, ratio of IC50 for human MRC5 cells to IC50 for human A549 cells; type: functional
BJ [8] = experiment: Selectivity index, ratio of IC50 for human BJ cells to IC50 for human HCT116 cells; type: functional
HCT-116 [9] = experiment: Selectivity index, ratio of IC50 for human MRC5 cells to IC50 for human HCT116 cells; type: functional
BJ [10] = experiment: Selectivity index, ratio of IC50 for human BJ cells to IC50 for human p53-/- HCT116 cells; type: functional
HCT-116 [11] = experiment: Selectivity index, ratio of IC50 for human MRC5 cells to IC50 for human p53-/- HCT116 cells; type: functional
CCRF-CEM [12] = experiment: Cytostatic activity against human CCRF-CEM cells after 72 hrs by MTT assay; type: functional, cell-based
Procedure, shortened: (§1)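 Cells were seeded at 25,000–30,000 per well and pre-incubated for 24 h at 37°C in 5% CO2. Four-fold compound dilutions were added in duplicate and incubated for 72 h. MTT was added for 1–4 h, and formazan was dissolved in 10% aq SDS (pH 5.5) overnight at 37°C. OD was read at 540 nm. IC50 came from dose-response curves, mean ± SD of eight independent experiments.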

K562 [13] = experiment: Cytostatic activity against human K562 cells after 72 hrs by MTT assay; type: functional, cell-based; conditions: K562, 72 h; procedure, shortened: as §1
[14] = Cytostatic activity against human K562-TAX cells after 72 hrs by MTT assay; type: functional, cell-based; procedure, shortened: as §1
A549 [15] = experiment: Cytostatic activity against human A549 cells after 72 hrs by MTT assay; type: functional, cell-based; conditions: A549, 72 h; procedure, shortened: as §1
[16] = Cytostatic activity against human HCT116 cells after 72 hrs by MTT assay; type: functional, cell-based; conditions: HCT-116, 72 h; procedure, shortened: as §1
BJ [17] = experiment: Cytostatic activity against human BJ cells after 72 hrs by MTT assay; type: ADME, cell-based; procedure, shortened: as §1
CCRF-CEM [18] = experiment: Induction of apoptosis in human CCRF-CEM cells assessed as apoptotic cells at 5 times IC50 after 24 hrs by propidium iodide staining-based flow cytometry; type: functional
Procedure, shortened: (§2)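 Cells were then fixed in 70% ethanol, washed in hypotonic citrate buffer, treated with RNase (50 µg/mL) and stained with propidium iodide. Flow cytometry used a 488 nm laser. Apoptosis was scored as the percentage of particles with propidium content below G0/G1.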

CCRF-CEM [19] = experiment: Cell cycle arrest in human CCRF-CEM cells assessed as accumulation at G0/G1 phase at 5 times IC50 after 24 hrs by propidium iodide staining-based flow cytometry; type: functional; procedure, shortened: as §2
CCRF-CEM [20] = experiment: Cell cycle arrest in human CCRF-CEM cells assessed as accumulation at S phase at 5 times IC50 after 24 hrs by propidium iodide staining-based flow cytometry; type: functional; procedure, shortened: as §2
CCRF-CEM [21] = experiment: Induction of apoptosis in human CCRF-CEM cells assessed as mitotic cells at IC50 after 24 hrs by pH3Ser10+ labeling-based flow cytometry; type: functional
CCRF-CEM [22] = experiment: Induction of apoptosis in human CCRF-CEM cells assessed as mitotic cells at 5 times IC50 after 24 hrs by pH3Ser10+ labeling-based flow cytometry; type: functional
CCRF-CEM [23] = experiment: Induction of apoptosis in human CCRF-CEM cells assessed as inhibition of DNA synthesis at IC50 after 24 hrs by propidium iodide/BrdU staining by flow cytometry; type: functional; parameters: scale not given: the % may be the effect or the level left
CCRF-CEM [24] = experiment: Induction of apoptosis in human CCRF-CEM cells assessed as inhibition of DNA synthesis at 5 times IC50 after 24 hrs by propidium iodide/BrdU staining by flow cytometry; type: functional; parameters: scale not given: the % may be the effect or the level left
CCRF-CEM [25] = experiment: Induction of apoptosis in human CCRF-CEM cells assessed as inhibition of RNA synthesis at IC50 after 24 hrs by propidium iodide/BrU staining by flow cytometry; type: functional; parameters: scale not given: the % may be the effect or the level left
CCRF-CEM [26] = experiment: Induction of apoptosis in human CCRF-CEM cells assessed as inhibition of RNA synthesis at 5 times IC50 after 24 hrs by propidium iodide/BrU staining by flow cytometry; type: functional; parameters: scale not given: the % may be the effect or the level left
Staphylococcus aureus [27] = experiment: Antimicrobial activity against Staphylococcus aureus CCM 3953 up to 200 uM after 24 to 48 hrs by broth microdilution method; type: functional, organism-based
Escherichia coli = experiment: Antimicrobial activity against Escherichia coli CCM 3954 up to 200 uM after 24 to 48 hrs by broth microdilution method; type: functional, organism-based
Staphylococcus aureus [28] = experiment: Antimicrobial activity against methicillin-resistant Staphylococcus aureus MRSA 4591 up to 200 uM after 24 to 48 hrs by broth microdilution method; type: functional, organism-based
Pichia kudriavzevii = experiment: Antifungal activity against Candida crusei up to 200 uM after 24 to 48 hrs by broth microdilution method; type: functional, organism-based
Candida tropicalis = experiment: Antifungal activity against Candida tropicalis up to 200 uM after 24 to 48 hrs by broth microdilution method; type: functional, organism-based
Candida parapsilosis = experiment: Antifungal activity against Candida parapsilosis up to 200 uM after 24 to 48 hrs by broth microdilution method; type: functional, organism-based
[29] = Metal chelating activity of the compound assessed as formation of Co2+ complex by UV-vis spectrometry; type: physicochemical
[30] = Metal chelating activity of the compound assessed as formation of Cu2+ complex by UV-vis spectrometry; type: physicochemical
[31] = Metal chelating activity of the compound assessed as formation of Fe3+ complex by UV-vis spectrometry; type: physicochemical
[32] = Metal chelating activity of the compound assessed as formation of Ni2+ complex by UV-vis spectrometry; type: physicochemical
[33] = Metal chelating activity of the compound assessed as formation of Zn2+ complex by UV-vis spectrometry; type: physicochemical
[34] = Metal chelating activity of the compound assessed as formation of Ca2+ complex by UV-vis spectrometry; type: physicochemical
[35] = Metal chelating activity of the compound assessed as formation of Mg2+ complex by UV-vis spectrometry; type: physicochemical
[36] = Metal chelating activity of the compound assessed as formation of Fe2+ complex by UV-vis spectrometry; type: physicochemical
Nucleic Acid [37] = experiment: Binding affinity to DNA (unknown origin) assessed as DNA intercalation by UV-visible spectrophotometry; type: nucleic-acid assay
Nucleic Acid [38] = experiment: Binding affinity to DNA (unknown origin) assessed as DNA intercalation by UV-visible spectrophotometry in presence of Cu2+; type: nucleic-acid assay

O=C(N/N=C/c1cc(O)ccc1O)c1ccc2c3c(ccc2c1)N1Cc2c(ccc4cc(C(=O)N/N=C/c5cc(O)ccc5O)ccc24)N(C3)C1
Activity (Nucleic Acid [1]): Active | Activity (Nucleic Acid [2]): Active | Ratio IC50 (BJ [3]): 63.2 | Ratio IC50 (CEM-DNR): 1.4 | Ratio IC50 (K562 [4]): 8 | Ratio IC50 (BJ [5]): 13.8 | Ratio IC50 (MRC5): 13.8 | Ratio IC50 (A549 [6]): 20.9 | Ratio IC50 (A549 [7]): 20.9 | Ratio IC50 (BJ [8]): 9.1 | Ratio IC50 (HCT-116 [9]): 9.1 | Ratio IC50 (BJ [10]): 29 | Ratio IC50 (HCT-116 [11]): 29 | IC50 (CCRF-CEM [12]): 60 nM | IC50 (K562 [13]): 440 nM | IC50 [14]: 260 nM | IC50 (A549 [15]): 170 nM | IC50 [16]: 390 nM | IC50 (BJ [17]): 6550 nM | Activity (CCRF-CEM [18]): 9.74% | Activity (CCRF-CEM [19]): 21.32% | Activity (CCRF-CEM [20]): 58.22% | Activity (CCRF-CEM [21]): 2.34% | Activity (CCRF-CEM [22]): 2.39% | Activity (CCRF-CEM [23]): 50.15% | Activity (CCRF-CEM [24]): 55.96% | Activity (CCRF-CEM [25]): 48.47% | Activity (CCRF-CEM [26]): 43.16% | Activity (Staphylococcus aureus [27]): inactive | Activity (Escherichia coli): inactive | Activity (Staphylococcus aureus [28]): inactive | Activity (Pichia kudriavzevii): inactive | Activity (Candida tropicalis): inactive | Activity (Candida parapsilosis): inactive | Activity [29]: Active | Activity [30]: Active | Activity [31]: Active | Activity [32]: Active | Activity [33]: Active | Activity [34]: Not Active | Activity [35]: Not Active | Activity [36]: Not Active | Activity (Nucleic Acid [37]): inactive | Activity (Nucleic Acid [38]): Active

COc1ccc(O)c(/C=N/NC(=O)c2ccc3c4c(ccc3c2)N2Cc3c(ccc5cc(C(=O)N/N=C/c6cc(OC)ccc6O)ccc35)N(C4)C2)c1
Activity (Nucleic Acid [1]): Active | Activity (Nucleic Acid [2]): Active | Ratio IC50 (BJ [3]): 162.3 | Ratio IC50 (CEM-DNR): 13.3 | Ratio IC50 (K562 [4]): 357.2 | Ratio IC50 (BJ [5]): 137.7 | Ratio IC50 (MRC5): 137.7 | Ratio IC50 (A549 [6]): 123.2 | Ratio IC50 (A549 [7]): 123.2 | Ratio IC50 (BJ [8]): 622.3 | Ratio IC50 (HCT-116 [9]): 622.3 | Ratio IC50 (BJ [10]): 495 | Ratio IC50 (HCT-116 [11]): 495 | IC50 (CCRF-CEM [12]): 180 nM | IC50 (K562 [13]): 80 nM | IC50 [14]: 210 nM | IC50 (A549 [15]): 230 nM | IC50 [16]: 50 nM | IC50 (BJ [17]): 57200 nM | Activity (CCRF-CEM [18]): 21.74% | Activity (CCRF-CEM [19]): 39.05% | Activity (CCRF-CEM [20]): 48.55% | Activity (CCRF-CEM [21]): 0.99% | Activity (CCRF-CEM [22]): 0.67% | Activity (CCRF-CEM [23]): 50.98% | Activity (CCRF-CEM [24]): 31.78% | Activity (CCRF-CEM [25]): 63.95% | Activity (CCRF-CEM [26]): 56.37% | Activity (Staphylococcus aureus [27]): inactive | Activity (Escherichia coli): inactive | Activity (Staphylococcus aureus [28]): inactive | Activity (Pichia kudriavzevii): inactive | Activity (Candida tropicalis): inactive | Activity (Candida parapsilosis): inactive | Activity [29]: Active | Activity [30]: Active | Activity [31]: Active | Activity [32]: Active | Activity [33]: Active | Activity [34]: Not Active | Activity [35]: Not Active | Activity [36]: Not Active | Activity (Nucleic Acid [37]): inactive | Activity (Nucleic Acid [38]): Active

O=C(N/N=C/c1nccc2ccccc12)c1ccc2c3c(ccc2c1)N1Cc2c(ccc4cc(C(=O)N/N=C/c5nccc6ccccc56)ccc24)N(C3)C1
Activity (Nucleic Acid [1]): Active | Activity (Nucleic Acid [2]): Active | Ratio IC50 (BJ [3]): 172 | Ratio IC50 (CEM-DNR): 15.9 | Ratio IC50 (K562 [4]): 121.9 | Ratio IC50 (BJ [5]): 9.9 | Ratio IC50 (MRC5): 9.9 | Ratio IC50 (A549 [6]): 5.4 | Ratio IC50 (A549 [7]): 5.4 | Ratio IC50 (BJ [8]): 5.7 | Ratio IC50 (HCT-116 [9]): 5.7 | Ratio IC50 (BJ [10]): 4 | Ratio IC50 (HCT-116 [11]): 4 | IC50 (CCRF-CEM [12]): 580 nM | IC50 (K562 [13]): 820 nM | IC50 [14]: 10100 nM | IC50 (A549 [15]): 18600 nM | IC50 [16]: 17700 nM | IC50 (BJ [17]): > 100000 nM | Activity (CCRF-CEM [18]): 10.73% | Activity (CCRF-CEM [19]): 46.56% | Activity (CCRF-CEM [20]): 39.87% | Activity (CCRF-CEM [21]): 1.65% | Activity (CCRF-CEM [22]): 1.52% | Activity (CCRF-CEM [23]): 52.93% | Activity (CCRF-CEM [24]): 43.36% | Activity (CCRF-CEM [25]): 44% | Activity (CCRF-CEM [26]): 16.94% | Activity (Staphylococcus aureus [27]): inactive | Activity (Escherichia coli): inactive | Activity (Staphylococcus aureus [28]): inactive | Activity (Pichia kudriavzevii): inactive | Activity (Candida tropicalis): inactive | Activity (Candida parapsilosis): inactive | Activity [29]: Active | Activity [30]: Active | Activity [31]: Active | Activity [32]: Active | Activity [33]: Active | Activity [34]: Not Active | Activity [35]: Not Active | Activity [36]: Not Active | Activity (Nucleic Acid [37]): inactive | Activity (Nucleic Acid [38]): Active
